Assay outcomes (PubChem)
Sampled rows, rich in hits. Any-hit rate of the full collection: about 2.9%.
Wee1 stabilizer = human Wee1 degradation inhibition, primary screen; reporter increase, % at 5 µM; P30291; AID 1321; HeLa Luc-Wee1K328M stability, luciferase luminescence; 100% = proteasome inhibitor MG132 effect; actives 1.2% (n = 220,000);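 active = activation above the mean of all tested compounds plus 3 SD, set per screening run, cut at about 8.8% in these data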;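 note: cells exposed to compound for 20 h before luminescence read; 0% = DMSO alone and 100% = MG132 at 30 µM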
Target sequence (P30291 whole entry K328M): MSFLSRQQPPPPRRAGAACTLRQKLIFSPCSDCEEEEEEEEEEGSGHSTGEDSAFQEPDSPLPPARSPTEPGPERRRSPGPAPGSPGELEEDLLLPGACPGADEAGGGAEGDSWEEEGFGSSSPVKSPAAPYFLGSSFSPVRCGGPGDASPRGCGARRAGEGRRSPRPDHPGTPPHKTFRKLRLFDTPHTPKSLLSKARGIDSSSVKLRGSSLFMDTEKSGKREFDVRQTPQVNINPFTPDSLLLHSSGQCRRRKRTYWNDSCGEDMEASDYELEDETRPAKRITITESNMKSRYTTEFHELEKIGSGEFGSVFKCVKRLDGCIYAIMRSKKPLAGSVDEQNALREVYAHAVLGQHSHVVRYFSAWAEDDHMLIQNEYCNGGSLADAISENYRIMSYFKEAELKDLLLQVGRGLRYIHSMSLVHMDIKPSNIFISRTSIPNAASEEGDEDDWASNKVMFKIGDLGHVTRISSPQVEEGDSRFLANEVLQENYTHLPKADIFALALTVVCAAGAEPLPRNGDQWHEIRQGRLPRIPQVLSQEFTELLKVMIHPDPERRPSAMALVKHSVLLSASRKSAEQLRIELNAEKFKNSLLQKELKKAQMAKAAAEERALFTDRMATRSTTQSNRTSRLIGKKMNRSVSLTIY
RanGTP-Impb inh = inhibitors of RanGTP-importin-beta interaction, primary screen, biochemical, FRET, CFP-Ran, YFP-importin-beta, homogeneous; cell-free CFP-Ran/YFP-importin-beta FRET ratio; inhibition, % (no concentration beside the values); actives 1.1% (n = 300,000);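 active = more than half of the replicate wells show a fall in the fluorescence ratio signal beyond about 16%, limit read from the data, passing the limit was not always enough; inconclusive = exactly half of the replicate wells pass the set limit; inactive = fewer than half of replicates pass the limit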;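 note: 0% = DMSO wells and 100% = Ran loaded with GDP instead of GTP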
Runt-CBFb FRET = Runt domain-CBFb interaction inhibition; Q01196+Q13951; Cerulean-Runt/Venus-CBFb FRET ratio 530/480, 1 h; inhibition, % at 20 µM; actives 0.46% (n = 220,000); AID 1496;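 active = inhibition over about 50% at 20 µM in the single-dose screen, limit read from the data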;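 note: 0% = DMSO wells and 100% = excess unlabeled CBFb competitor control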
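test system = Cerulean-Runt domain fusion protein, energy donor | probe or stimulus = Venus-CBFb binding partner, 100 nM | incubation = two 1 h room-temperature incubations shielded from light | detection = fluorescence energy transfer, 422 nm excitation, 530/480 nm emission | measure = loss of energy transfer signal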
AI-2 QS mod = Vibrio harveyi AI-2 quorum sensing modulation; Vibrio harveyi JMH597 AI-2 luminescence/OD600 ratio, 9 h; stronger effect = lower value; strain lacks LuxN and CqsS sensors; 0 = neutral-control median; activity change, % at 7.5 µM; actives 0.4% (n = 300,000); in the data active = activity change below about -75%, passing the limit was not always enough; inconclusive = no clear call, values can overlap the other calls;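 note: luminescence divided by OD600 gain over 9 h not by final OD600 alone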
Runt-SMMHC FRET = Runt domain-CBFb-SMMHC interaction inhibition. Q01196+Q13951. Cerulean-Runt/Venus-CBFb-SMMHC FRET ratio 530/480, 1 h. inhibition, % at 20 µM. actives 0.74% (n = 220,000);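 active = mean inhibition across duplicate retests at 20 µM reaching about 50%, limit read from the data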;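 note: 0% = DMSO wells and 100% = wells with excess untagged CBFb-SMMHC; inhibitors lower the FRET ratio by blocking Runt binding to CBFb-SMMHC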
KLK7 zymogen act = activates the human kallikrein-7 zymogen; P49862; purified proKLK7, EDANS-DABCYL substrate fluorescence; 100% is mature enzyme control, 0% vehicle; activation, % at 7 µM; actives 0.9% (n = 370,000);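 active = activation above the mean of all tested compounds plus 3 SD, computed per campaign excluding outliers beyond control limits, cut at about 13% in these data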
JMH597 growth rt = retest: blocks Vibrio harveyi JMH597 growth; shares compounds with AI-2 QS mod; OD600 absorbance, 9 h; lacks LuxN and CqsS sensors; growth inhibition, % at 7.5 µM; actives 1% (n = 750);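 active = every replicate shows growth inhibition above 50%; inconclusive = at least half, but not all, replicates pass that cutoff; inactive = fewer than half of replicates pass it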
BB721 const-QS lum = retest counter-screen: lowers luminescence of constitutive-QS Vibrio harveyi BB721; 9 h; actives 95% (n = 750); inhibition, % at 7.5 µM; shares compounds with AI-2 QS mod;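 active = inhibition above about 80% in every replicate, not just on average, limit read from the data; inconclusive = at least half of replicates past the limit, but not all; inactive = fewer than half of replicates past the limit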
BB721 growth = retest: inhibitors of Vibrio harveyi BB721 growth. OD600 absorbance, 9 h. shares compounds with AI-2 QS mod. actives 3% (n = 750). growth inhibition, % at 7.5 µM. AID 2728;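 active = every replicate shows growth inhibition above 50%; inconclusive = at least half but not all replicates above 50% inhibition; inactive = under half of replicates above 50% inhibition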
JMH597 AI-2 mod = Vibrio harveyi AI-2 signaling luminescence modulation – JMH597 strain, confirmation. shares compounds with AI-2 QS mod. Vibrio harveyi JMH597 AI-2 quorum sensing luminescence, 9 h; luxN and CqsS knockout, AI-2 only. inhibition, % at 7.5 µM. actives 97% (n = 750). AID 2736;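 active = every replicate shows more than 75% inhibition of signal versus neutral control wells; inconclusive = half to three quarters of replicates exceed 75% inhibition; inactive = fewer than half of replicates exceed 75% inhibition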
The depositor's hits bear a star.

`Cc1n[nH]c(C)c1S(=O)(=O)N1CCC(C(=O)Nc2cccc(F)c2)CC1` gave RanGTP-Impb inh 6, AI-2 QS mod 38 and KLK7 zymogen act 0.
Cc1ccc(/C=N/Nc2ccc(C(=O)O)cc2)o1 was read as Wee1 stabilizer 2, RanGTP-Impb inh 8, Runt-CBFb FRET 1, AI-2 QS mod -91*, Runt-SMMHC FRET 0, KLK7 zymogen act 0, JMH597 growth rt 4, BB721 const-QS lum 97*, BB721 growth 22 and JMH597 AI-2 mod 98*.
For O=C(NC1CCC1)c1ccc(C#Cc2cccc(F)c2)nc1 the results were KLK7 zymogen act -1.
Screening COC(=O)c1ccccc1NC(=O)CSc1nc2ncccc2[nH]1 returned Wee1 stabilizer 1, RanGTP-Impb inh 1, Runt-CBFb FRET 1, AI-2 QS mod 32, Runt-SMMHC FRET 3 and KLK7 zymogen act 2.
`O=C(Nc1nc2ccccc2s1)C1CCCO1` (configuration not stated) gave Wee1 stabilizer 5, RanGTP-Impb inh 3, Runt-CBFb FRET -2, AI-2 QS mod 45, Runt-SMMHC FRET -4 and KLK7 zymogen act 0.
Screening OC1CCN(c2cc(-c3ccccc3)nc3cc(-c4ccc(F)cc4)nn23)CC1 returned Wee1 stabilizer 2, RanGTP-Impb inh 3, Runt-CBFb FRET 2, AI-2 QS mod 17, Runt-SMMHC FRET 8 and KLK7 zymogen act -36.
Cc1cc(C)cc(NC(=O)CN2C(=O)NC(C)(c3ccccc3)C2=O)c1 (configuration not stated) was read as Wee1 stabilizer 1, RanGTP-Impb inh 3, Runt-CBFb FRET 0, AI-2 QS mod -83*, Runt-SMMHC FRET 1, KLK7 zymogen act 0, JMH597 growth rt -23, BB721 const-QS lum 86*, BB721 growth -31 and JMH597 AI-2 mod 92*.
Cc1ccc(CNc2ccc3c(c2)ncn3C)cc1 was read as Wee1 stabilizer 7, RanGTP-Impb inh 16*, Runt-CBFb FRET 21, AI-2 QS mod -82*, Runt-SMMHC FRET 7, KLK7 zymogen act 1, JMH597 growth rt 18, BB721 const-QS lum 91*, BB721 growth -15 and JMH597 AI-2 mod 95*.
c1ccc(OCc2nnc(-c3ccccc3)o2)cc1 was read as Wee1 stabilizer -1, RanGTP-Impb inh -3, Runt-CBFb FRET -1, AI-2 QS mod -88*, Runt-SMMHC FRET -2, KLK7 zymogen act 0, JMH597 growth rt 14, BB721 const-QS lum 97*, BB721 growth 27 and JMH597 AI-2 mod 97*.
Screening Cc1occc1C(=O)NCCCc1ccccc1 returned Wee1 stabilizer 1, RanGTP-Impb inh 5, Runt-CBFb FRET 0, AI-2 QS mod -78*, Runt-SMMHC FRET 1, KLK7 zymogen act 0, JMH597 growth rt 19, BB721 const-QS lum 87*, BB721 growth 11 and JMH597 AI-2 mod 91*.
For O=CN(/C=C1\Sc2ccccc2C1=O)Cc1ccccc1 the results were Wee1 stabilizer 2, RanGTP-Impb inh inconclusive, Runt-CBFb FRET 37, AI-2 QS mod -90*, Runt-SMMHC FRET 67*, KLK7 zymogen act 0, JMH597 growth rt 78, BB721 const-QS lum 96*, BB721 growth -59 and JMH597 AI-2 mod 97*.
`Cc1ccc(C2=CN(Cc3ccccc3)CCC2=O)cc1` gave KLK7 zymogen act 0.
Screening CC(C)C(=O)OCc1cn(-c2ccc(Cl)c(Cl)c2)nn1 returned Wee1 stabilizer 2, RanGTP-Impb inh 3, Runt-CBFb FRET -3, AI-2 QS mod -82*, Runt-SMMHC FRET 2, KLK7 zymogen act 0, JMH597 growth rt 2, BB721 const-QS lum 95*, BB721 growth -11 and JMH597 AI-2 mod 96*.
For COC(=O)c1ccc(COC(=O)c2ccc(SC)cc2OC)cc1 the results were Wee1 stabilizer -3, RanGTP-Impb inh -2, Runt-CBFb FRET -5, AI-2 QS mod 14, Runt-SMMHC FRET -8 and KLK7 zymogen act 0.
`Cc1ccc(S(=O)(=O)NCc2ccncc2)cc1` gave Wee1 stabilizer -3, RanGTP-Impb inh 0, Runt-CBFb FRET 2, AI-2 QS mod 9, Runt-SMMHC FRET 4 and KLK7 zymogen act 0.
CCOC(=O)c1cccc(NC(=O)Cn2nc(C)n3cccc3c2=O)c1 was read as RanGTP-Impb inh 4, AI-2 QS mod -97*, KLK7 zymogen act 0, JMH597 growth rt 22, BB721 const-QS lum 100*, BB721 growth 12 and JMH597 AI-2 mod 100*.
`O=C(c1ccc(C#Cc2ccccc2)cc1)N1CCC(O)CC1` gave KLK7 zymogen act 0.
`CC1(C)C(=O)N(c2ccccc2)C(=O)c2ccccc21` gave RanGTP-Impb inh 2, AI-2 QS mod 9 and KLK7 zymogen act 0.
`CC(C)(C)c1ccc(OCC(=O)NCc2ccco2)cc1` gave Wee1 stabilizer -2, RanGTP-Impb inh inconclusive, Runt-CBFb FRET 1, AI-2 QS mod inconclusive, Runt-SMMHC FRET 3, KLK7 zymogen act 0, JMH597 growth rt 24, BB721 const-QS lum 88*, BB721 growth 10 and JMH597 AI-2 mod 94*.
For c1ccc(-c2ccc(-c3cnc4n3CCCCC4)cc2)cc1 the results were Wee1 stabilizer -1, RanGTP-Impb inh inconclusive, Runt-CBFb FRET -8, AI-2 QS mod -86*, Runt-SMMHC FRET -7, KLK7 zymogen act 0, JMH597 growth rt -5, BB721 const-QS lum 84*, BB721 growth -22 and JMH597 AI-2 mod 90*.
`Cc1cccc(NC(=O)CCN2C(=O)c3ccccc3C2=O)c1` gave RanGTP-Impb inh 0, AI-2 QS mod inconclusive, KLK7 zymogen act 0, JMH597 growth rt -5, BB721 const-QS lum 88*, BB721 growth 1 and JMH597 AI-2 mod 92*.
For COc1ccccc1-c1cc2c(c3c1ccn3C)C1CCC2C1 (configuration not stated) the results were KLK7 zymogen act -1.
